Data taken from ChEMBL document CHEMBL1157097, “Humulane and germacrane sesquiterpenes from Ferula lycia” (J Nat Prod, 2010).

System: not listed separately
Test: Cytotoxicity against human bone marrow cells by MTT assay
Assay type: cell-based
Conditions: Bone marrow cell; call rule not given here
How it was run: (§1)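 Cells grown in RPMI 1640 with 1% glutamine, 1% penicillin/streptomycin and 10% fetal calf serum, then exposed to the sesquiterpenes. Viability was read by MTT. Bone marrow came from three healthy volunteers who gave informed consent. Camptothecin was the positive control for Raji.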
In the case of `C/C1=C\[C@H](OC(=O)c2ccc(O)cc2)[C@H](C(C)C)CC/C(C)=C/CC1`, the IC50 is reported as over 50 µM. For `CC(=O)O[C@H]1/C=C(/C)[C@H](OC(=O)c2ccc(O)cc2)C/C=C(\C)CCCC1(C)C` [JUNIFERININ], the IC50 was 30.7 µM.

System: Raji
Test: Cytotoxicity against human Raji cells by MTT assay
Assay type: functional, cell-based
Conditions: not given
How it was run: as §1
With `C/C1=C\[C@H](OC(=O)c2ccc(O)cc2)[C@H](C(C)C)CC/C(C)=C/CC1` the IC50 was 20.9 µM. With `CC[C@@]1(O)C(=O)OCc2c1cc1n(c2=O)Cc2cc3ccccc3nc2-1` [CAMPTOTHECIN] the IC50 was 1 µM. Compound `CC(=O)O[C@H]1/C=C(/C)[C@H](OC(=O)c2ccc(O)cc2)C/C=C(\C)CCCC1(C)C` [JUNIFERININ] has an IC50 of 13 µM.

System: not listed separately
Test: Cytotoxicity against mouse dasatinib-resistant DA1-3b cells carrying pCDNA3-p210BCR/ABL plasmid by MTT assay
Assay type: functional, cell-based
Conditions: Mus musculus, DA1-3b; read-out: IC50
How it was run: as §1
For `C/C1=C\[C@H](OC(=O)c2ccc(O)cc2)[C@H](C(C)C)CC/C(C)=C/CC1`, the IC50 was 24.7 µM. With `CC[C@@]1(O)C(=O)OCc2c1cc1n(c2=O)Cc2cc3ccccc3nc2-1` [CAMPTOTHECIN] the IC50 was 0.03 µM. `C/C1=C/[C@H](O)C(C)(C)CCC/C(C)=C/C[C@H]1OC(=O)c1ccc(O)cc1` [JUNIFERDIN] showed an IC50 of 23.7 µM. `CC(=O)O[C@H]1/C=C(/C)[C@H](OC(=O)c2ccc(O)cc2)C/C=C(\C)CCCC1(C)C` [JUNIFERININ] gave an IC50 of 18.6 µM. `COc1cc(C(=O)O[C@@H]2C/C=C(\C)CCCC(C)(C)[C@@H](O)/C=C\2C)ccc1O` [JUNIFERIN] gave an IC50 of 29 µM. With `C/C=C(/C)C(=O)O[C@@H]1C/C=C(\C)CCCC(C)(C)[C@@H](OC(C)=O)/C=C\1C` [LYCIFERIN B] the IC50 was 45 µM. Compound `CC(=O)O[C@H]1/C=C(/C)[C@H](OC(=O)c2ccccc2)C/C=C(\C)CCCC1(C)C` [LYCIFERIN D] has an IC50 of 45 µM. Compound `COc1cc(C(=O)O[C@@H]2C/C=C(\C)CCCC(C)(C)[C@@H](OC(C)=O)/C=C\2C)ccc1O` [LYCIFERIN E] has an IC50 of 20.1 µM.

Same assay, conditions: da1-3b
For `COc1cc(C(=O)O[C@H]2/C=C(\C)CC/C=C(\C)CC[C@H]2C(C)C)ccc1O`, the IC50 was “Not Active”. In the case of `C/C=C(/C)C(=O)O[C@@H]1C/C=C(\C)CCCC(C)(C)[C@@H](O)/C=C\1C` [LYCIFERIN A], the IC50 is reported as “Not Active”. In the case of `C/C1=C/[C@H](O)C(C)(C)CCC/C(C)=C/C[C@H]1OC(=O)c1ccccc1` [LYCIFERIN C], the IC50 is reported as “Not Active”. With `C=C1/C=C/C(C)(C)[C@H](OC(=O)c2ccc(O)c(OC)c2)CC/C(C)=C/CC1` [VANILLOYL FERVANOL] the IC50 was “Not Active”.

System: K562
Test: Cytotoxicity against human imitinib-resistant K562 cells by MTT assay
Assay type: functional, cell-based
Conditions: Homo sapiens, K562; read-out: IC50
How it was run: as §1
`C/C1=C\[C@H](OC(=O)c2ccc(O)cc2)[C@H](C(C)C)CC/C(C)=C/CC1` showed an IC50 of 25.3 µM. `CC[C@@]1(O)C(=O)OCc2c1cc1n(c2=O)Cc2cc3ccccc3nc2-1` [CAMPTOTHECIN] gave an IC50 of 0.002 µM. In the case of `C/C1=C/[C@H](O)C(C)(C)CCC/C(C)=C/C[C@H]1OC(=O)c1ccc(O)cc1` [JUNIFERDIN], the IC50 is reported as over 50 µM. For `CC(=O)O[C@H]1/C=C(/C)[C@H](OC(=O)c2ccc(O)cc2)C/C=C(\C)CCCC1(C)C` [JUNIFERININ], the IC50 was 33 µM. Work on `COc1cc(C(=O)O[C@@H]2C/C=C(\C)CCCC(C)(C)[C@@H](O)/C=C\2C)ccc1O` [JUNIFERIN] yielded an IC50 of over 50 µM. For `C/C=C(/C)C(=O)O[C@@H]1C/C=C(\C)CCCC(C)(C)[C@@H](OC(C)=O)/C=C\1C` [LYCIFERIN B], the IC50 was over 50 µM. `CC(=O)O[C@H]1/C=C(/C)[C@H](OC(=O)c2ccccc2)C/C=C(\C)CCCC1(C)C` [LYCIFERIN D] showed an IC50 of over 50 µM. In the case of `COc1cc(C(=O)O[C@@H]2C/C=C(\C)CCCC(C)(C)[C@@H](OC(C)=O)/C=C\2C)ccc1O` [LYCIFERIN E], the IC50 is reported as 41.5 µM.

Same assay, conditions: k562
For `COc1cc(C(=O)O[C@H]2/C=C(\C)CC/C=C(\C)CC[C@H]2C(C)C)ccc1O`, the IC50 was “Not Active”. With `C/C=C(/C)C(=O)O[C@@H]1C/C=C(\C)CCCC(C)(C)[C@@H](O)/C=C\1C` [LYCIFERIN A] the IC50 was “Not Active”. With `C/C1=C/[C@H](O)C(C)(C)CCC/C(C)=C/C[C@H]1OC(=O)c1ccccc1` [LYCIFERIN C] the IC50 was “Not Active”. In the case of `C=C1/C=C/C(C)(C)[C@H](OC(=O)c2ccc(O)c(OC)c2)CC/C(C)=C/CC1` [VANILLOYL FERVANOL], the IC50 is reported as “Not Active”.
